The results in this text go back to ChEMBL document CHEMBL3045866, “A novel family of insect-selective peptide neurotoxins targeting insect large-conductance calcium-activated K+ channels isolated from the venom of the theraphosid spider Eucratoscelus constrictus” (Mol Pharmacol, 2011).

In series [1] the target is Voltage-gated sodium channel Nav1 alpha subunit (Periplaneta americana) (UniProt D0E0C1). To be noted: 300 nM.
Series [2] addresses Voltage-dependent calcium channel alpha-1 subunit (Blattella germanica) (UniProt O18323). In words: Inhibition of voltage-gated calcium channel Cav-mediated late-sustained current in Periplaneta americana (American cockroach) DUM neurons assessed as measured at holding potential -80 mV depolarized to +40 mV after 10 min by whole cell patch clamp assay in presence of CdCl2. In a few lines:
(§1)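 BK(Ca) current in DUM neurons with 5 mM 4-AP in the bath. Toxin perfused for 10 min or to equilibrium; then 1 mM CdCl2 plus 30 nM ChTx added, and the residual current subtracted. 100-ms steps from Vh -80 mV to +30 mV, or to +40 mV in 10-mV increments for I–V. Peak (fast-transient) and 100-ms (late) amplitudes measured. IC50 from logistic fit; n = 3–6.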

The test system of series [3] is Mus musculus. In words: Neurotoxicity against Mus musculus C57BL/6 (mouse) assessed as effect on posture at 500 pmol, icv. It counts as toxicity, organism-based. To be noted: in vivo, icv_or_intrathecal. The gist of the method: (§2)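 Female C57BL/6 mice (~20 g) lightly anesthetized with diethylether. 5 µl of sample in BSA solution injected into the left cerebral ventricle. Posture, behavior and neurotoxic signs observed; n = 2.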

In series [4] the target is Voltage-dependent calcium channel alpha-1 subunit (Blattella germanica) (UniProt O18323). The series can be described thus: Inhibition of high voltage activated Cav channel in Periplaneta americana (American cockroach) DUM neurons assessed as effect on voltage-dependent activation at 330 nM measured at holding potential -90 mV depolarized to +70 mV with 10 mV increments after 10 min by whole cell patch clamp assay. In a few lines: (§3)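 Ba2+ currents through M-LVA and HVA Cav channels recorded by whole-cell clamp in cockroach DUM neurons at 20–23°C. Toxin applied for 10 min via a perfusion needle. Peak IBa measured relative to control. For activation, steps from Vh -90 mV to +70 mV in 10-mV increments at 0.1 Hz. P-P/4 leak subtraction; n = 3.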
Chain of Voltage-dependent calcium channel alpha-1 subunit (Blattella germanica) (O18323 as listed by the source): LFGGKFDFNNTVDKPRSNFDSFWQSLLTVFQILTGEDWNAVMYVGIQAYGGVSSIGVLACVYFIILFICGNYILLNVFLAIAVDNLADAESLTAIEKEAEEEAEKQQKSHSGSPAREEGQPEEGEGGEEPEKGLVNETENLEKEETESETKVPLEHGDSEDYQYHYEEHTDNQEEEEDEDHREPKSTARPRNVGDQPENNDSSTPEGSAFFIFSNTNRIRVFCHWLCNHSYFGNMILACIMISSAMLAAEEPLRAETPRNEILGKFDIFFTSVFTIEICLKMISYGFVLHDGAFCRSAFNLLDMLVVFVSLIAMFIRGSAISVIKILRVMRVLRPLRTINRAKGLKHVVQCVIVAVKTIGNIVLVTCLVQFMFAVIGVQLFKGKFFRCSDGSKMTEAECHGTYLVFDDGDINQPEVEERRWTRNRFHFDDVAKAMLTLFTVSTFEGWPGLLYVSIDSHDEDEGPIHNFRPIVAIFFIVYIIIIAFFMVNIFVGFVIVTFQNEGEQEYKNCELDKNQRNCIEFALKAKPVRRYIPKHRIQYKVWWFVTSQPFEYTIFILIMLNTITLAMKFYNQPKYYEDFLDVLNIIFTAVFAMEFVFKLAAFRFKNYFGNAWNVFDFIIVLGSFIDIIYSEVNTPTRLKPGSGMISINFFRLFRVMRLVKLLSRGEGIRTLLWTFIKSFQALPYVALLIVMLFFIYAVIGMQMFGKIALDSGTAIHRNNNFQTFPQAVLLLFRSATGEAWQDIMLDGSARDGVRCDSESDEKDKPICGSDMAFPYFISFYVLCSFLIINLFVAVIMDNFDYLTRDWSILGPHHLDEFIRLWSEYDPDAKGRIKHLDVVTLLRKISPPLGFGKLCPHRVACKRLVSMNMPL
Background: Patch clamp records ionic current or voltage across a cell membrane.

The target is the same in series [5]. In words: Inhibition of voltage-gated calcium channel Cav-mediated fast-transient current in Periplaneta americana (American cockroach) DUM neurons assessed as measured at holding potential -80 mV depolarized to +40 mV after 10 min by whole cell patch clamp assay in presence of CdCl2. In a few lines: as §1
Series [6] concerns Gryllus bimaculatus. The series can be described thus: Neurotoxicity against third-instar nymph stage of Gryllus bimaculatus (cricket) assessed as paralysis at 1.1 nmol/g measured within 5 min. The format is functional, organism-based.
The target in series [7] is Voltage-dependent calcium channel alpha-1 subunit (Blattella germanica) (UniProt O18323). In words: Inhibition of high voltage activated Cav channel in Periplaneta americana (American cockroach) DUM neurons assessed as reduction in barium current at 330 nM measured at holding potential -90 mV depolarized to +30 mV after 10 min by whole cell patch clamp assay relative to control. The gist of the method:
as §3

The test system of series [8] is Gryllus bimaculatus. The series can be described thus: Neurotoxicity against third-instar nymph stage of Gryllus bimaculatus (cricket) assessed as mortality at 1.1 nmol/g measured at 15 min. The format is functional, organism-based.
In series [9] the target is Voltage-gated sodium channel Nav1 alpha subunit (Periplaneta americana) (UniProt D0E0C1). The series can be described thus: Inhibition of Nav channel in Periplaneta americana (American cockroach) DUM neurons assessed as remaining activity at 330 nM measured at holding potential -90 mV depolarized to -10 mV after 10 min by whole cell patch clamp assay relative to control. The gist of the method:
(§4)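 Whole-cell voltage clamp of TTX-sensitive Na+ current in DUM neurons isolated from adult cockroaches and kept no longer than 24 h at 30°C. Bath (mM): NaCl 80, CsCl 5, CaCl2 1.8, TEA-Cl 50, 4-AP 5, HEPES 10, NiCl2 0.1, CdCl2 1, pH 7.4. Vh -90 mV; test pulse to -10 mV, or steps to +70 mV in 10-mV increments at 0.1 Hz. P-P/4 leak subtraction; 20–23°C.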

Series [10] is described as follows: Inhibition of transient A type potassium channel IK(A) in Periplaneta americana (American cockroach) DUM neurons at 330 nM measured at holding potential -90 mV depolarized to +30 mV after 10 min by whole cell patch clamp assay in presence of CdCl2 and ChTx.
A short description of series [11]: Reversible inhibition of Potassium channel Kv in Periplaneta americana (American cockroach) DUM neurons at 330 nM measured at holding potential -90 mV depolarized to +30 mV after 10 min by whole cell patch clamp assay relative to control.
Series [12] in a line: Inhibition of transient A type potassium channel IK(A) in Periplaneta americana (American cockroach) DUM neurons assessed as effect on voltage-dependent activation at 330 nM measured at holding potential -90 mV depolarized to +40 mV with 100 ms increments after 10 min by whole cell patch clamp ….
A short description of series [13]: Inhibition of delayed rectifier potassium channel IK(DR) in Periplaneta americana (American cockroach) DUM neurons assessed as effect on voltage-dependent activation at 330 nM measured at holding potential -90 mV depolarized to +40 mV with 100 ms increments after 10 min by whole cell voltage clamp ….
The target of series [14] is Voltage-gated sodium channel Nav1 alpha subunit (Periplaneta americana) (UniProt D0E0C1). In words: Inhibition of Nav channel in Periplaneta americana (American cockroach) DUM neurons assessed as effect on voltage-dependent activation at 330 nM measured at holding potential -90 mV depolarised to +70 mV with 10 mV increments for 10 min by whole cell patch clamp assay. The gist of the method: as §4

Series [15] deals with Voltage-dependent calcium channel alpha-1 subunit (Blattella germanica) (UniProt O18323). The series can be described thus: Inhibition of mid-low voltage activated Cav channel in Periplaneta americana (American cockroach) DUM neurons assessed as reduction in barium current at 330 nM measured at holding potential -90 mV depolarized to -20 mV after 10 min by whole cell patch clamp assay relative to control. The gist of the method:
as §3

For series [16] the target is unchanged. In words: Inhibition of mid-low voltage activated Cav channel in Periplaneta americana (American cockroach) DUM neurons assessed as effect on voltage-dependent activation at 330 nM measured at holding potential -90 mV depolarized to +70 mV with 10 mV increments after 10 min by whole cell patch clamp assay. In a few lines:
as §3

Series [17] has the same target. The series can be described thus: Inhibition of voltage-gated calcium channel Cav-mediated late-sustained current in Periplaneta americana (American cockroach) DUM neurons assessed as effect on voltage-dependent activation at 25 nM measured at holding potential -80 mV in 10 mV increments depolarized to +40 mV after 10 min by whole cell patch clamp assay in presence of CdCl2.

Series [18] concerns Mus musculus. The series can be described thus: Neurotoxicity against Mus musculus C57BL/6 (mouse) assessed as effect on behaviour at 500 pmol, icv. To be noted: in vivo, icv_or_intrathecal. It counts as toxicity, organism-based. In a few lines: as §2
Series [19] is described as follows: Inhibition of delayed rectifier potassium channel IK(DR) in Periplaneta americana (American cockroach) DUM neurons at 330 nM measured at holding potential -90 mV depolarized to +30 mV after 10 min by whole cell voltage clamp assay in presence of CdCl2 and ChTx relative to control.
The target in series [20] is Voltage-dependent calcium channel alpha-1 subunit (Blattella germanica) (UniProt O18323). The series can be described thus: Inhibition of voltage-gated calcium channel Cav-mediated fast-transient current in Periplaneta americana (American cockroach) DUM neurons assessed as effect on voltage-dependent activation at 25 nM measured at holding potential -80 mV in 10 mV increments depolarized to +40 mV after 10 min by whole cell patch clamp assay in presence of CdCl2. In a few lines:
as §1

Series [21] has the same target. The series can be described thus: Inhibition of voltage-gated calcium channel Cav-mediated fast-transient current in Periplaneta americana (American cockroach) DUM neurons assessed as effect on voltage-dependent activation at 6 nM measured at holding potential -80 mV in 10 mV increments depolarized to +40 mV after 10 min by whole cell patch clamp assay in presence of CdCl2. The gist of the method:
as §1

For series [22] the target is unchanged. The series can be described thus: Inhibition of voltage-gated calcium channel Cav-mediated late-sustained current in Periplaneta americana (American cockroach) DUM neurons assessed as effect on voltage-dependent activation at 6 nM measured at holding potential -80 mV in 10 mV increments depolarized to +40 mV after 10 min by whole cell patch clamp assay in presence of CdCl2. In a few lines:
as §1

Calls of active or inactive are those of the source. The rule behind the calls is not given here. Bridge positions count the residues as written; N and C are the ends. Peptide text beside a SMILES is read from it.

Chain of Voltage-gated sodium channel Nav1 alpha subunit (Periplaneta americana) (D0E0C1 as listed by the source): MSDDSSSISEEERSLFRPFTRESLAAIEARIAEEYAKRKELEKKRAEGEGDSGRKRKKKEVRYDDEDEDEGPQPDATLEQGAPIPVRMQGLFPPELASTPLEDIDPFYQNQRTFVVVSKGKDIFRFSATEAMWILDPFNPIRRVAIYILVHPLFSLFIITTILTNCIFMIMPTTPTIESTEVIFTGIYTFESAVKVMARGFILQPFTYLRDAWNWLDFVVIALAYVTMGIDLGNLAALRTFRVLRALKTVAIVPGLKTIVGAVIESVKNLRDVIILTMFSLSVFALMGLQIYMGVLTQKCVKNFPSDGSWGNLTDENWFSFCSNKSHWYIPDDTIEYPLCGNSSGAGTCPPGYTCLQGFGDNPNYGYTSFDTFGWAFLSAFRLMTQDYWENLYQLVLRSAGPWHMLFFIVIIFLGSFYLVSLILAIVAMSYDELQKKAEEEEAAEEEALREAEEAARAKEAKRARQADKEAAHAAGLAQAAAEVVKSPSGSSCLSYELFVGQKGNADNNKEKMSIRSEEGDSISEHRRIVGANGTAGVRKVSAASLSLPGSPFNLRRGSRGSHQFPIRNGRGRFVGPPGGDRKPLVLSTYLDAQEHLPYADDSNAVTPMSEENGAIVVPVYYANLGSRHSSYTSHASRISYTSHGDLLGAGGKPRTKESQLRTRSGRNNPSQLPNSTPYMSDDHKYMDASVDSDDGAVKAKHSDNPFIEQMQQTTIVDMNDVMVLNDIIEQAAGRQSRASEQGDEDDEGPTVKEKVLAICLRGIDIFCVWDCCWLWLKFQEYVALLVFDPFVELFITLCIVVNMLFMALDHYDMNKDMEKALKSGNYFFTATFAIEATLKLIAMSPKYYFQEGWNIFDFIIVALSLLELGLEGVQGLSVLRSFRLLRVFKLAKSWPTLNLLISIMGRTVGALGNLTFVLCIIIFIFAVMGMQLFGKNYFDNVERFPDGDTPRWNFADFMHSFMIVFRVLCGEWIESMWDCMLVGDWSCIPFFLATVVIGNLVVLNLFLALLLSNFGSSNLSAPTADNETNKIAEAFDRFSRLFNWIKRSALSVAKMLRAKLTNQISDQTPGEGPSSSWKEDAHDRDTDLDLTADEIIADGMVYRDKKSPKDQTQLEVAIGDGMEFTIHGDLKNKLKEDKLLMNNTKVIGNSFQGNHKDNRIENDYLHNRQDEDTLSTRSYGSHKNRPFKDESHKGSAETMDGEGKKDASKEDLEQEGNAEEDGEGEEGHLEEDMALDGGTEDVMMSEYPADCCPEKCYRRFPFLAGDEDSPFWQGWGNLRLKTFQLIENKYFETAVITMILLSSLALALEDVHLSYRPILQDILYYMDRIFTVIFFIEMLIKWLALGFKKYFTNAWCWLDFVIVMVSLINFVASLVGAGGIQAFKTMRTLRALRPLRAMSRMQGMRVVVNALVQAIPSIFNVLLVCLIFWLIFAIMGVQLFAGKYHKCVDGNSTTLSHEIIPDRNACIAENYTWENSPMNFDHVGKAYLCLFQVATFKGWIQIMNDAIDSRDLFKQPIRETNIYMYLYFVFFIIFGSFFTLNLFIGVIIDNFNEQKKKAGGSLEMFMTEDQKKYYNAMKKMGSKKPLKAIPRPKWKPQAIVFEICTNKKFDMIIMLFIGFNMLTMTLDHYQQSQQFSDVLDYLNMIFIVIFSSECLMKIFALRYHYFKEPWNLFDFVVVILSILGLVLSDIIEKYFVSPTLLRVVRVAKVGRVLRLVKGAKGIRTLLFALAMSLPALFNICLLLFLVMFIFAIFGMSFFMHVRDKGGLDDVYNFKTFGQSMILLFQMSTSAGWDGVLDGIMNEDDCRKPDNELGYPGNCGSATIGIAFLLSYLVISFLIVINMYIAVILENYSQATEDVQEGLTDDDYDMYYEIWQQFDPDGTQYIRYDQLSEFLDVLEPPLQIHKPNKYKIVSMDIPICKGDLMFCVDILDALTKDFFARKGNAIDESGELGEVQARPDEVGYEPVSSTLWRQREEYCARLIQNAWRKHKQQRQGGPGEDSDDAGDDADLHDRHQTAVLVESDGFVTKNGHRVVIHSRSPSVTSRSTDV

For orientation: inhibition means the share of the control response that was lost under treatment. Turning to `NC1=N[C@H](O)[C@H]2[C@H]3O[C@]4(O)O[C@@H]([C@@H](O)[C@@]2(N1)[C@@H]4O)[C@]3(O)CO`, the inhibition entry in series [1] was “Active”.

For the molecule `CSCC[C@@H]1NC(=O)[C@H](CC(=O)O)NC(=O)[C@H](CCC(=O)O)NC(=O)[C@@H]2CSSC[C@H](NC(=O)[C@@H](N)Cc3ccc(O)cc3)C(=O)N[C@@H](CCC(N)=O)C(=O)N[C@@H](CCCCN)C(=O)N[C@@H](Cc3ccccc3)C(=O)N[C@@H](CC(C)C)C(=O)N[C@@H](Cc3c[nH]c4ccccc34)C(=O)N[C@@H]([C@@H](C)O)C(=O)N[C@H]3CSSC[C@H](NC(=O)[C@H](C(C)C)NC1=O)C(=O)N[C@@H](CCC(=O)O)C(=O)N[C@@H](CC(C)C)C(=O)N[C@@H](Cc1c[nH]c4ccccc14)C(=O)N[C@H](C(=O)N[C@@H](CCCCN)C(=O)N[C@@H](Cc1ccc(O)cc1)C(=O)N[C@@H](CCCCN)C(=O)N[C@@H](CCC(=O)O)C(=O)O)CSSC[C@H](NC(=O)[C@H](CCCCN)NC(=O)[C@H](CCCNC(=N)N)NC(=O)[C@H](CCC(=O)O)NC(=O)[C@H]([C@@H](C)O)NC(=O)[C@H](CC(=O)O)NC3=O)C(=O)N2` (H-YCQKFLWTCDTERKCCEDMVCELWCKYKE-OH; disulfide 2-16, 9-21, 15-25), the inhibition result in series [2] is “Dose-dependent effect”; in series [5], “Dose-dependent effect”; in [7] it was 7%; in series [15] it was 10%. In addition, the Activity entry in series [3] was “Non-toxic”; in series [9] it was 92%; in series [18], “Non-toxic”. Besides, the inhibition result in series [4], in series [10], in series [12], in series [13], in series [14] and in series [16] was “inactive” each time. Besides, the inhibition entry in series [17], in series [19] and in series [20] was “inactive” in each case. For the same molecule, the result in series [6] and in series [8] was Active. Moreover, the inhibition entry in series [11] was “Active”.

Turning to `CSCC[C@@H]1NC(=O)[C@H](CC(=O)O)NC(=O)[C@H](CCC(=O)O)NC(=O)[C@@H]2CSSC[C@H](NC(=O)[C@@H](N)Cc3ccc(O)cc3)C(=O)N[C@@H](CCC(N)=O)C(=O)N[C@@H](CCCCN)C(=O)N[C@@H](Cc3ccccc3)C(=O)N[C@@H](CC(C)C)C(=O)N[C@@H](Cc3c[nH]c4ccccc34)C(=O)N[C@@H]([C@@H](C)O)C(=O)N[C@H]3CSSC[C@H](NC(=O)[C@H](C(C)C)NC1=O)C(=O)N[C@@H](CCC(=O)O)C(=O)N[C@@H](CC(C)C)C(=O)N[C@@H](Cc1c[nH]c4ccccc14)C(=O)N[C@H](C(=O)N[C@@H](CCCCN)C(=O)N[C@@H](CC(C)C)C(=O)N[C@@H](CCC(=O)O)C(=O)N[C@@H](CCCCN)C(=O)O)CSSC[C@H](NC(=O)[C@H](CCCCN)NC(=O)[C@H](CCCNC(=N)N)NC(=O)[C@H](CCC(=O)O)NC(=O)[C@H]([C@@H](C)O)NC(=O)[C@H](CC(=O)O)NC3=O)C(=O)N2` (H-YCQKFLWTCDTERKCCEDMVCELWCKLEK-OH; disulfide 2-16, 9-21, 15-25), the results for the inhibition result in series [2], in series [5] and in [19] were “Dose-dependent effect”, “Dose-dependent effect” and 31%, respectively. For the same molecule, the Activity entry in [3] and in [18] was “Non-toxic” throughout. Further, the inhibition entry in [4], in [21], in series [12], in [13], in [14] and in series [22] was “inactive” each time. For the same molecule, the inhibition entry in [16] was “inactive”. Further, the outcome in [6] and in series [8] was Active. For the same molecule, the inhibition entry in series [10] and in series [11] was “Active” in each case.
